Experimental data published in ChEMBL document CHEMBL1137371, “Pyrazolidine-3,5-diones and 5-hydroxy-1H-pyrazol-3(2H)-ones, inhibitors of UDP-N-acetylenolpyruvyl glucosamine reductase” (J Med Chem, 2006).
pIC50: −log10 of the molar value. Values after ≈ are worked out from the molar mass of the structure shown. Active and inactive are the calls of the source. The calls are words filed in the database; no cut-off is given here.

Assays:
Enterococcus faecalis = test: Antibacterial activity against vancomycin resistant Enterococcus faecalis GC 2242 by microbroth dilution method; assay type: functional
Staphylococcus aureus = test: Antibacterial activity against methicillin resistant Staphylococcus aureus GC 1131 by micro-broth dilution method; assay type: functional
[1] = target: T1, UDP-N-acetylenolpyruvoylglucosamine reductase (Escherichia coli K-12, UniProt P08373); test: Inhibition of MurB activity
T1 sequence (P08373 whole entry): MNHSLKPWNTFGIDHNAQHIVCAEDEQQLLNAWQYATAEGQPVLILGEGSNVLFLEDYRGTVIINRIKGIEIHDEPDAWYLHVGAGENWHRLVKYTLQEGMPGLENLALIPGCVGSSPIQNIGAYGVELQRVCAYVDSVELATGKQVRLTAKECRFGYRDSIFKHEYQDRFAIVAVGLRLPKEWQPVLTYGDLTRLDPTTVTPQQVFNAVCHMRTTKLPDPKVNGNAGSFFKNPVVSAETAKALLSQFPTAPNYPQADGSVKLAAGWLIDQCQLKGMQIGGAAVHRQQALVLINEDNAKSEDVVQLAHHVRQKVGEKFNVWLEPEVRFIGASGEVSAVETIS
Summary of the method: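 Recombinant E. coli MurB was expressed in BL21(λDE3) and purified. Enzyme (20 nM) was preincubated 20 min with inhibitor at 1.6, 3.2, 6.4, 12.8, 25 and 50 µM. Reaction in 50 mM Tris-HCl pH 8.0 with 10 mM KCl, 50 µM enolpyruvyl UDP-GlcNAc and 100 µM NADPH. NADPH oxidation followed as A340 decrease over 5 min. IC50 from sigmoid Hill fit, mean of three runs.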

Streptococcus pneumoniae [2] = test: Antibacterial activity against penicillin resistant Streptococcus pneumoniae GC 1894 by microbroth dilution method; assay type: functional
Escherichia coli = test: Antibacterial activity against Escherichia coli GC 4560 (imp) by micro-broth dilution method; assay type: functional
Summary of the method: (§1)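 Broth microdilution in Mueller-Hinton II medium per NCCLS recommendations. Inoculum 5 × 10⁵ cfu/mL, compound range 0.06-128 µg/mL. MIC read after 18 h at 35 °C in ambient air.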

Candida albicans = test: Antibacterial activity against Candida albicans by micro-broth dilution method; assay type: functional, organism-based; summary of the method: as §1
Streptococcus pneumoniae [3] = test: Antibacterial activity against Streptococcus pneumoniae in presence of 4% bovine serum albumin; assay type: functional
[4] = system: Staphylococcus epidermidis; test: Inhibition of soluble peptidoglycan biosynthesis in Staphylococcus epidermidis; assay type: functional, organism-based
Summary of the method: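 S. epidermidis was grown in BHI to OD600 0.6, washed and concentrated tenfold in cell-wall-enriched medium. Cells incubated with 50 µg/mL chloramphenicol, 100 µg/mL penicillin G, [¹⁴C]-GlcNAc (2.9 µM/40 nCi) and compound at 0-25 µg/mL, 1 h, 37 °C, shaking. Supernatant precipitated with 5% TCA/0.4% BSA, 30 min at 4 °C, then filtered and scintillation counted.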

[5] = Enterococcus faecalis, GC 2242, read-out: MIC
[6] = Staphylococcus aureus, GC 1131, read-out: MIC
[7] = Streptococcus pneumoniae, GC 1894, read-out: MIC
[8] = Escherichia coli, GC 4560, read-out: MIC

MIC (Escherichia coli)	Compound	MIC (Enterococcus faecalis; [5])	MIC (Staphylococcus aureus; [6])	pIC50 [1]	MIC (Streptococcus pneumoniae [2]; [7])	MIC (Escherichia coli; [8])	Activity (Candida albicans)	MIC (Streptococcus pneumoniae [3])	pIC50 [4]	MIC (Enterococcus faecalis)	MIC (Streptococcus pneumoniae [2])	MIC (Staphylococcus aureus)
–	O=C1CC(=O)N(c2ccc(Cl)cc2)N1c1ccc(Cl)cc1	8 µg/mL (≈ 24.9 µM)	8 µg/mL (≈ 24.9 µM)	4.15	8 µg/mL (≈ 24.9 µM)	16 µg/mL (≈ 49.8 µM)	–	–	–	–	–	–
>128 µg/mL	COc1ccc(NC(=O)c2c(O)n(-c3ccc(Cl)cc3)n(-c3ccc(Cl)cc3)c2=O)cc1	–	–	4.80	–	–	inactive	–	–	–	–	–
–	O=C(c1ccc(OC(F)(F)F)cc1)c1c(O)n(-c2ccc(Cl)cc2)n(-c2ccc(Cl)cc2)c1=O	0.79 µg/mL (≈ 1.55 µM)	12.7 µg/mL (≈ 24.9 µM)	5.27	0.79 µg/mL (≈ 1.55 µM)	25.4 µg/mL (≈ 49.9 µM)	inactive	> 128 µg/mL	5.70	–	–	–
–	O=C1CC(=O)N(c2cccc(Cl)c2)N1c1cccc(Cl)c1	16 µg/mL (≈ 49.8 µM)	16 µg/mL (≈ 49.8 µM)	4.16	8 µg/mL (≈ 24.9 µM)	200 µg/mL (≈ 623 µM)	–	–	4.25	–	–	–
–	O=C(Nc1ccc(Cl)cc1)c1c(O)n(-c2ccccc2)n(-c2ccccc2)c1=O	1 µg/mL (≈ 2.46 µM)	32 µg/mL (≈ 78.8 µM)	4.27	0.5 µg/mL (≈ 1.23 µM)	> 128 µg/mL	inactive	> 128 µg/mL	–	–	–	–
–	O=C(c1ccc(-c2ccccc2)cc1)c1c(O)n(-c2ccc(Cl)cc2)n(-c2ccc(Cl)cc2)c1=O	0.39 µg/mL (≈ 0.778 µM)	3.1 µg/mL (≈ 6.18 µM)	5.21	0.3 µg/mL (≈ 0.598 µM)	> 100 µg/mL	inactive	> 128 µg/mL	5.31	–	–	–
–	Cc1ccc(NC(=O)c2c(O)n(-c3ccc(Cl)c(Cl)c3)n(-c3ccc(Cl)c(Cl)c3)c2=O)cc1	0.25 µg/mL (≈ 0.478 µM)	16 µg/mL (≈ 30.6 µM)	5.32	< 0.12 µg/mL	> 128 µg/mL	inactive	> 128 µg/mL	5.40	–	–	–
2 µg/mL (≈ 4.21 µM)	O=C(Nc1ccc(Cl)cc1)c1c(O)n(-c2ccc(Cl)cc2)n(-c2ccc(Cl)cc2)c1=O	–	–	4.86	–	–	inactive	–	4.37	–	–	–
–	O=C(c1ccc(C(F)(F)F)cc1)c1c(O)n(-c2ccc(Cl)cc2)n(-c2ccc(Cl)cc2)c1=O	–	8 µg/mL (≈ 16.2 µM)	4.82	–	16 µg/mL (≈ 32.4 µM)	inactive	> 128 µg/mL	–	2 µg/mL (≈ 4.05 µM)	0.5 µg/mL (≈ 1.01 µM)	–
–	O=C1C(=C(O)c2ccc(Cl)c(Cl)c2)C(=O)N(c2ccc(Cl)cc2)N1c1ccc(Cl)cc1	0.77 µg/mL (≈ 1.56 µM)	6.2 µg/mL (≈ 12.5 µM)	4.89	0.39 µg/mL (≈ 0.789 µM)	49 µg/mL (≈ 99.2 µM)	inactive	> 128 µg/mL	–	–	–	–
–	O=C(Nc1ccc(Cl)cc1)c1c(O)n(-c2cccc(Cl)c2)n(-c2cccc(Cl)c2)c1=O	0.25 µg/mL (≈ 0.527 µM)	0.5 µg/mL (≈ 1.05 µM)	5.07	< 0.12 µg/mL	> 128 µg/mL	inactive	> 128 µg/mL	5.52	–	–	–

Compound	MIC (Escherichia coli)	MIC (Enterococcus faecalis; [5])	MIC (Staphylococcus aureus; [6])	pIC50 [1]	MIC (Streptococcus pneumoniae [2]; [7])	MIC (Escherichia coli; [8])	Activity (Candida albicans)	MIC (Streptococcus pneumoniae [3])	pIC50 [4]	MIC (Enterococcus faecalis)	MIC (Streptococcus pneumoniae [2])	MIC (Staphylococcus aureus)
O=C(c1ccc(Cl)cc1)c1c(O)n(-c2ccc(Cl)cc2)n(-c2ccc(Cl)cc2)c1=O	23 µg/mL (≈ 50 µM)	–	–	4.96	–	–	inactive	> 128 µg/mL	–	1.4 µg/mL (≈ 3.05 µM)	0.72 µg/mL (≈ 1.57 µM)	5.7 µg/mL (≈ 12.4 µM)
